This note sets out measurements from ChEMBL document CHEMBL4837261, “Optimization of TopoIV Potency, ADMET Properties, and hERG Inhibition of 5-Amino-1,3-dioxane-Linked Novel Bacterial Topoisomerase Inhibitors: Identification of a Lead with In Vivo Efficacy against MRSA” (J Med Chem, 2021).

≈ marks a conversion by molar mass, not a printed value.

Data set [1] is described as follows: Permeability of the compound from apical to basolateral side in human Caco-2 cells. As to conditions: read-out: permeability. The data set is classed as ADME, cell-based.
Data set [2] in a line: Permeability of the compound from basolateral to apical side in human Caco-2 cells. The data set is classed as ADME, cell-based. As to conditions: read-out: permeability. Summed up: (§1)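 Run at RTI International. Covers plasma protein binding (mouse, human; percent free), CACO-2 permeability and efflux, and microsomal stability (mouse and human microsomes) giving half-life.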

Another data set has as its target CYP2C19 (Homo sapiens, UniProt P33261). As to the kind of experiment: Inhibition of CYP2C19 (unknown origin) at 10 uM relative to control. The data set is classed as ADME.
The target in a further data set is CYP2C8 (Homo sapiens, UniProt P10632). As to the kind of experiment: Inhibition of CYP2C8 (unknown origin) at 10 uM relative to control. The data set is classed as ADME.
Data set [3] is described as follows: Metabolic stability in human microsomes assessed as half life. The data set is classed as ADME, Microsome. Summed up:
as §1

The test system of data set [4] is Staphylococcus aureus. The data set can be described thus: Selectivity index, ratio of IC50 for inhibition of Staphylococcus aureus topoisomerase IV decatenation activity to IC50 for inhibition of Staphylococcus aureus DNA gyrase supercoiling activity. Summed up: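 Both IC50s were measured in gel-based assays with S. aureus enzymes: supercoiling inhibition for DNA gyrase and decatenation inhibition for TopoIV. The ratio is TopoIV IC50 divided by gyrase IC50.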

In data set [5] the target is Acetylcholinesterase (Homo sapiens) (UniProt P22303). The data set can be described thus: Inhibition of human recombinant acetylcholinesterase receptor expressed in HEK293 cells at 100 uM by spectrophotometry. The data set is classed as cell-based.
Data set [6] in a line: Metabolic stability in CD1 mouse microsomes assessed as half life. The data set is classed as ADME, Microsome.
A further data set deals with CYP1A2 (Homo sapiens, UniProt P05177). The data set can be described thus: Inhibition of CYP1A2 (unknown origin) at 10 uM relative to control. The data set is classed as ADME.
The target of a further data set is CYP2C9 (Homo sapiens, UniProt P11712). As to the kind of experiment: Inhibition of CYP2C9 (unknown origin) at 10 uM relative to control. The data set is classed as ADME.
For another data set, the target named is DNA gyrase (Staphylococcus aureus, UniProt P0A0K8+P20831). As to the kind of experiment: Inhibition of Staphylococcus aureus Gyrase supercoiling activity assessed as reduction in supercoiling pBR322 DNA by measuring relaxation by bromophenol blue staining based TAE gel method. The data set is classed as protein-complex assay.
The next data set addresses CYP2B6 (Homo sapiens, UniProt P20813). As to the kind of experiment: Inhibition of CYP2B6 (unknown origin) at 10 uM relative to control. The data set is classed as ADME.
For another data set, the target named is Topoisomerase IV (Staphylococcus aureus, UniProt P0C1S7+P0C1U9). As to the kind of experiment: Inhibition of Staphylococcus aureus topoisomerase IV decatenation activity using kDNA as substrate by ethidium bromide/bromophenol blue staining based agarose gel electrophoresis analysis. The data set is classed as protein-complex assay.
For a further data set, the target named is CYP2D6 (Homo sapiens, UniProt P10635). As to the kind of experiment: Inhibition of CYP2D6 (unknown origin) at 10 uM relative to control. The data set is classed as ADME.
Data set [7] addresses 5-hydroxytryptamine receptor 2B (Homo sapiens) (UniProt P41595). The data set can be described thus: Displacement of [3H]Lysergic acid diethylamide from human recombinant 5HT2B receptor expressed in CHO-K1 cells at 100 uM by radioligand binding assay. The data set is classed as cell-based.
In data set [8] the test system is Staphylococcus aureus. The data set can be described thus: Antibacterial activity against Staphylococcus aureus ATCC 29213 by CLSI method. The data set is classed as functional.
The test system of data set [9] is Staphylococcus aureus. The data set can be described thus: Antibacterial activity against Staphylococcus aureus harbouring GyrA D83N mutant by CLSI method. The data set is classed as functional.
Another data set concerns HepaRG. As to the kind of experiment: Cytotoxicity against human HepaRG cells at 100 uM by ATP depletion assay. The data set is classed as cell-based. Summed up:
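An ATP depletion read-out in HepaRG cells gave cytotoxicity across 0.01–100 μM, reported as % cytotoxicity at 100 μM.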

The test system of data set [10] is Staphylococcus aureus. As to the kind of experiment: Antibacterial activity against methicillin-resistant Staphylococcus aureus USA300 by CLSI method. The data set is classed as functional.
Data set [11] deals with Staphylococcus aureus. As to the kind of experiment: Antibacterial activity against cystic fibrosis isolate Staphylococcus aureus by CLSI method. The data set is classed as functional.
The subject of data set [12] is Staphylococcus aureus. As to the kind of experiment: Antibacterial activity against Staphylococcus aureus 3527 by CLSI method. The data set is classed as functional.
Data set [13] concerns the target Voltage-gated inwardly rectifying potassium channel KCNH2 (Homo sapiens, UniProt Q12809). As to the kind of experiment: Inhibition of human ERG. Summed up: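 hERG channel inhibition was measured on the IonWorks Barracuda automated patch system. IC50 came from eight-point concentration–response curves with four replicates per concentration.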
Data set [14] in a line: Metabolic stability in CD1 mouse liver microsomes assessed as intrinsic clearance at 2 uM measured up to 120 mins by LC-MS/MS analysis. The data set is classed as ADME, Microsome. As to conditions: 2 h.
The nature of data set [15]: Metabolic stability in CD1 mouse liver microsomes assessed as half life at 2 uM measured up to 120 mins by LC-MS/MS analysis. The data set is classed as ADME, Microsome.
Data set [16] in a line: Growth inhibition of human K/VP.5 cells incubated for 48 hrs by NBTI cell counting analysis. Conditions: K562, 48 h. The data set is classed as functional.
The nature of data set [17]: Thermodynamic solubility of the compound at pH 7.4. The data set is classed as physicochemical. As to conditions: buffer, read-out: Therm_solubility. The method in brief:
(§2)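 Run at Charles River (Worcester). Plasma protein binding was measured in mouse, dog and human plasma. Thermodynamic solubility was measured in buffer at pH 7.4.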

The subject of the next data set is Enterococcus sp. As to the kind of experiment: Antibacterial activity against Enterococcus sp. by CLSI method. The data set is classed as functional.
Data set [18] relates to Staphylococcus aureus. The data set can be described thus: Antibacterial activity against Staphylococcus aureus by CLSI method. The data set is classed as functional. The method in brief: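 MICs were determined by broth microdilution per CLSI guidelines, in triplicate at minimum. Strains were S. aureus ATCC 29213, MRSA USA300 and a cystic fibrosis respiratory isolate, and ranges are given where seen.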

A further data set relates to Streptococcus pneumoniae. As to the kind of experiment: Antibacterial activity against Streptococcus pneumoniae by CLSI method. The data set is classed as functional.
A short description of data set [19]: Plasma protein binding in mouse. The data set is classed as ADME, cell-free. As to conditions: read-out: PPB (converted). Summed up:
as §2

For data set [20], the system named is Staphylococcus aureus. The data set can be described thus: Antibacterial activity against fluoroquinolone-resistant methicillin-resistant Staphylococcus aureus by CLSI method. The data set is classed as functional. The method in brief: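 MICs against ciprofloxacin-resistant MRSA USA300, determined following CLSI guidelines. Each determination was run at least in triplicate, and observed ranges were reported where appropriate.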

In another data set the test system is Acinetobacter baumannii. As to the kind of experiment: Antibacterial activity against Acinetobacter baumannii by CLSI method. The data set is classed as functional.
The subject of the next data set is Bacillus anthracis. As to the kind of experiment: Antibacterial activity against Bacillus anthracis by CLSI method. The data set is classed as functional.
Data set [21] in a line: Plasma protein binding in dog. The data set is classed as ADME, cell-free, Canis lupus familiaris. As to conditions: read-out: PPB (converted). Summed up: as §2
Data set [22] in a line: Plasma protein binding in human. The data set is classed as ADME, cell-free. As to conditions: read-out: PPB (converted). Summed up: as §2
The nature of data set [23]: Half life in ICR (CD-1) mouse at 10 mg/kg, iv measured up to 1440 mins by LC-MS/MS analysis. As to conditions: in vivo. The data set is classed as ADME, organism-based. Summed up: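 Male ICR (CD-1) mice, 22 ± 2 g, given the free base in DMSO/Solutol HS-15/0.9% NaCl (5/5/90, v/v/v), IV at 10 mg/kg or PO at 50 mg/kg; 24 mice per route, three per timepoint. Plasma was taken by cardiac puncture at 3–1440 min (IV) or 10–1440 min (PO), measured by LC-MS/MS, and parameters were derived by noncompartmental analysis.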

As to `COc1ccc2ncc(F)c(C(O)C[C@H]3OC[C@H](NCc4cc5c(nn4)OCCS5)CO3)c2n1` (mixture of isomers), the Papp A→B in [1] is 7.85 ×10⁻⁶ cm/s. For the same compound, the Papp B→A in data set [2] was found to be 94.8 ×10⁻⁶ cm/s. For the same compound, the inhibition at 10 µM against CYP2C19, at CYP2C8, against CYP1A2, against CYP2C9, against CYP2B6 and on CYP2D6 was over 50% throughout. The results for the half-life in [3] and in [6] were 26 min and 21 min, respectively. Also, the Ratio IC50 with Staphylococcus aureus [4] turned out to be 47. The inhibition in data set [5] and in data set [7] was over 45% throughout. Moreover, the concentration for half-maximal inhibition (IC50) at DNA gyrase came to 0.24 µM; against Topoisomerase IV, 11 µM. For the same compound, the MIC against Staphylococcus aureus [8] is 0.5 µg/mL (≈ 1.02 µM); against Staphylococcus aureus [9] it was 8 µg/mL (≈ 16.3 µM); with Staphylococcus aureus [10], 1 µg/mL (≈ 2.04 µM); with Staphylococcus aureus [11], 0.5 µg/mL (≈ 1.02 µM); with Staphylococcus aureus [12], 0.5 µg/mL (≈ 1.02 µM). In the data set with HepaRG, the Activity came out at 17%.
For the compound `COc1ccc2ncc(F)c(CC[C@H]3OC[C@H](NCc4ccc5c(c4)OCCO5)CO3)c2n1`, the midpoint of inhibition in data set [13], the IC50, lay at 23 µM. In addition, the intrinsic clearance (CLint) in data set [14] is 2240 µL/min/mg. Moreover, the half-life at 2 µM in data set [15] was determined as 2.43 min.
For `COc1ccc2ncc(F)c(C(O)C[C@H]3OC[C@H](NCc4ccc5c(c4)OCCO5)CO3)c2c1` (mixture of isomers), the IC50 stood at 23.8 µM in data set [16], 8 µM in data set [13], 0.064 µM on DNA gyrase and 5.5 µM on Topoisomerase IV. In addition, the intrinsic clearance (CLint) in data set [14] was found to be 835 µL/min/mg. Moreover, in data set [17], the solubility thermodynamic was determined as 186 µM (≈ 87.5 µg/mL). Moreover, the MIC50 was determined as 0.12 µg/mL (≈ 0.255 µM) with Enterococcus sp.; 0.12 µg/mL (≈ 0.255 µM) against Staphylococcus aureus [18]; 1 µg/mL (≈ 2.13 µM) in the data set on Streptococcus pneumoniae; 32 µg/mL (≈ 68 µM) in the data set with Acinetobacter baumannii; 2 µg/mL (≈ 4.25 µM) against Bacillus anthracis. Also, the half-life at 2 µM in data set [15] turned out to be 6.54 min. The fraction unbound in data set [19], in data set [21] and in data set [22] was 0.11 in each case. Moreover, the MIC with Staphylococcus aureus [20] is 0.25 µg/mL (≈ 0.531 µM); against Staphylococcus aureus [8], 0.125 µg/mL (≈ 0.266 µM); against Staphylococcus aureus [9] it was 2 µg/mL (≈ 4.25 µM); against Staphylococcus aureus [10] it was 0.125 µg/mL (≈ 0.266 µM); with Staphylococcus aureus [11] it was 0.125 µg/mL (≈ 0.266 µM); in the data set with Staphylococcus aureus [12] it was 0.125 µg/mL (≈ 0.266 µM). Besides, the MIC90 in the data set with Bacillus anthracis was 8 µg/mL (≈ 17 µM).
Compound `COc1ccc2ncc(F)c(C[C@H](O)[C@@H]3CC[C@@H](NCc4cc5c(nn4)OCCS5)CO3)c2n1` showed a half-life in data set [23] of 18.6 min.
